Drawing on ChEMBL document CHEMBL1136939, “Fluorinated isatin derivatives. Part 2. New N-substituted 5-pyrrolidinylsulfonyl isatins as potential tools for molecular imaging of caspases in apoptosis” (J Med Chem, 2009), this text covers IC50 for 21 compounds.

The target of one test is T1, Caspase-1 (Homo sapiens, UniProt P29466).
T1 sequence (P29466 whole entry): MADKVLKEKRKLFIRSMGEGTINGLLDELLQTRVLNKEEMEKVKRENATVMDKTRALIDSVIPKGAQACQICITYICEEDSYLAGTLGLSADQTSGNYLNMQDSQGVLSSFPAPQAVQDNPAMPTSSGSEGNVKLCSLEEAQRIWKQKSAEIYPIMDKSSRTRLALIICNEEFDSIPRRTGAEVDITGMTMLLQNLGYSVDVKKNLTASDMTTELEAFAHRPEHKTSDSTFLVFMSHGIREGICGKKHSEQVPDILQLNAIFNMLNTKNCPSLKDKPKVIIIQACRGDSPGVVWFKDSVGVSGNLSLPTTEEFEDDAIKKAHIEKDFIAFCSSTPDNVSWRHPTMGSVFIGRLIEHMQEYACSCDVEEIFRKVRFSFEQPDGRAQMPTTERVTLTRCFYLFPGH
Briefly: Inhibition of human recombinant caspase 1 assessed as accumulation of cleaved fluorogenic 7-amino-4-methylcoumarin after 10 mins. In outline:
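Ac-YVAD-AMC substrate, 10 µM final. Enzyme at 0.5 units per assay is preincubated 10 min at 37 °C with compound in DMSO, single doses 5 pM–500 µM final. Substrate is then added and reacts 10 more min. AMC is read at ex 360/em 460 nm. IC50 comes from nonlinear regression, mean ± SD of three assays.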

The next test has as its target T2, Caspase-3 (Homo sapiens, UniProt P42574).
T2 sequence (P42574 whole entry): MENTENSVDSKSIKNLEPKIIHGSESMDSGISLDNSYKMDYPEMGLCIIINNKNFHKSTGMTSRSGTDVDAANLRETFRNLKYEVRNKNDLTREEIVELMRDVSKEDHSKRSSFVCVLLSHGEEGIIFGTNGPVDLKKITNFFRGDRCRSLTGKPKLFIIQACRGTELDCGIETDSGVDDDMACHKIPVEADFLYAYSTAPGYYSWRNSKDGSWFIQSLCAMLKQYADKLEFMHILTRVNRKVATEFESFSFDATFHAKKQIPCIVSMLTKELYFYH
Put plainly: Inhibition of human recombinant caspase 3 assessed as accumulation of cleaved fluorogenic 7-amino-4-methylcoumarin after 10 mins. In outline:
(§1)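 Ac-DEVD-AMC substrate, 10 µM final. Enzyme at 0.5 units per assay is preincubated 10 min at 37 °C in reaction buffer with compound in DMSO at 5 pM–500 µM final. Substrate reacts a further 10 min. AMC fluorescence is read at 360/460 nm. IC50 by nonlinear regression, mean ± SD of three assays.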

The next test concerns the target T3, Caspase-6 (Homo sapiens, UniProt P55212).
T3 sequence (P55212 whole entry): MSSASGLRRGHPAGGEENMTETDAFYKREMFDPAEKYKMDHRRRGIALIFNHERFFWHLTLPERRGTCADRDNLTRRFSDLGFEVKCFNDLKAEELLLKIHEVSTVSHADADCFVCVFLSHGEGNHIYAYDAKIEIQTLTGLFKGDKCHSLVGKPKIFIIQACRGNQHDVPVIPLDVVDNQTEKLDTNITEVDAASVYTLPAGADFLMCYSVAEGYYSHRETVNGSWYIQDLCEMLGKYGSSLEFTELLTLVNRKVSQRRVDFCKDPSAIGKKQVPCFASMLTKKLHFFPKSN
Briefly: Inhibition of human recombinant caspase 6 assessed as accumulation of cleaved fluorogenic 7-amino-4-methylcoumarin after 10 mins. In outline: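 Substrate Ac-VEID-AMC at 10 µM final, added after the enzyme (0.5 units per assay) has been preincubated 10 min at 37 °C with compound in DMSO at single doses of 5 pM–500 µM. Reaction runs 10 min, then AMC is read at ex 360, em 460 nm. IC50 by nonlinear regression; mean ± SD, n=3.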

The next test has as its target T4, Caspase-7 (Homo sapiens, UniProt P55210).
T4 sequence (P55210 whole entry): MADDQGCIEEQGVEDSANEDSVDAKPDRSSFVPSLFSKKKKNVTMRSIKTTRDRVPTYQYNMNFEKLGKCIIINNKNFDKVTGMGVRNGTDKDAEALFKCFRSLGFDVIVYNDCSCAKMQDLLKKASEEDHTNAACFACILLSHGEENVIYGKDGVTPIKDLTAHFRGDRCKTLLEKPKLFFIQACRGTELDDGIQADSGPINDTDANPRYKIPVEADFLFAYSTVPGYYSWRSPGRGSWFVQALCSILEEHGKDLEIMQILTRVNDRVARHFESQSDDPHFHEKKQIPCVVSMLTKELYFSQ
Briefly: Inhibition of human recombinant caspase 7 assessed as accumulation of cleaved fluorogenic 7-amino-4-methylcoumarin after 10 mins. In outline: as §1

SMILES strings stand for the structures.

Broadly, the IC50 is the point on the concentration scale where inhibition reaches its midpoint. Take `COC[C@@H]1CCCN1S(=O)(=O)c1ccc2c(c1)C(=O)C(=O)N2Cc1ccc(OCC2CO2)cc1` (stereo partly drawn): the IC50 on Caspase-1 is greater than 500000 nM; at Caspase-3 it was 42 nM; on Caspase-6, greater than 500000 nM; on Caspase-7 it was 2.4 nM.
For the compound `COC[C@@H]1CCCN1S(=O)(=O)c1ccc2c(c1)C(=O)C(=O)N2CCC1CO1` (stereo partly drawn), the IC50 is greater than 500000 nM on Caspase-1, 151 nM at Caspase-3, greater than 500000 nM on Caspase-6 and 68 nM at Caspase-7.
With `C=Cc1ccc(CN2C(=O)C(=O)c3cc(S(=O)(=O)N4CCC[C@H]4COC)ccc32)cc1`, the IC50 is greater than 500000 nM at Caspase-1, 9.3 nM on Caspase-3, greater than 500000 nM on Caspase-6 and 7.2 nM on Caspase-7.
Turning to `COC[C@@H]1CCCN1S(=O)(=O)c1ccc2c(c1)C(=O)C(=O)N2CCC(O)CO` (stereo partly drawn), the IC50 on Caspase-1 was greater than 500000 nM; on Caspase-3, 275 nM; at Caspase-6, greater than 500000 nM; at Caspase-7, 61 nM.
On to `O=C1Nc2ccc(S(=O)(=O)N3CCC[C@H]3COc3ccccc3)cc2C1=O`, for which the IC50 at Caspase-1 and at Caspase-6 was greater than 500000 nM each time.
Regarding `C=CCCN1C(=O)C(=O)c2cc(S(=O)(=O)N3CCC[C@H]3COC)ccc21`, the IC50 on Caspase-1 was greater than 500000 nM; on Caspase-3 it was 31 nM; on Caspase-6 it was greater than 500000 nM; at Caspase-7, 50 nM.
As to `COC[C@@H]1CCCN1S(=O)(=O)c1ccc2c(c1)C(=O)C(=O)N2Cc1ccc(C2CO2)cc1` (stereo partly drawn), the IC50 at Caspase-1 is greater than 500000 nM; on Caspase-3 it was 6.6 nM; at Caspase-6 it was greater than 500000 nM; at Caspase-7, 1.9 nM.
As for `COC[C@@H]1CCCN1S(=O)(=O)c1ccc2c(c1)C(=O)C(=O)N2C[C@H](O)CF`, the IC50 at Caspase-1 was greater than 500000 nM; at Caspase-3 it was 19 nM; on Caspase-6, greater than 500000 nM; at Caspase-7, 349 nM.
As for `C=CCN1C(=O)C(=O)c2cc(S(=O)(=O)N3CCC[C@H]3COC)ccc21`, the IC50 on Caspase-1 is greater than 500000 nM; on Caspase-3 it was 25 nM; at Caspase-6, greater than 500000 nM; at Caspase-7 it was 24 nM.
For `COC[C@@H]1CCCN1S(=O)(=O)c1ccc2c(c1)C(=O)C(=O)N2CCCCCCCCCC1CO1` (stereo partly drawn), the IC50 at Caspase-1 is greater than 500000 nM; at Caspase-3 it was 23 nM; on Caspase-6, greater than 500000 nM; at Caspase-7, 61 nM.
For the compound `C=CCOc1ccc(CN2C(=O)C(=O)c3cc(S(=O)(=O)N4CCC[C@H]4COC)ccc32)cc1`, the IC50 at Caspase-1 was greater than 500000 nM; on Caspase-3, 10 nM; at Caspase-6, greater than 500000 nM; on Caspase-7, 0.6 nM.
Take `COC[C@@H]1CCCN1S(=O)(=O)c1ccc2c(c1)C(=O)C(=O)N2C[C@H]1CO1`: the IC50 was 3160 nM at Caspase-1, 17 nM on Caspase-3, greater than 500000 nM at Caspase-6 and 9 nM at Caspase-7.
Turning to `COC[C@@H]1CCCN1S(=O)(=O)c1ccc2c(c1)C(=O)C(=O)N2CCC(O)CF` (stereo partly drawn), the 50% inhibitory concentration (IC50) at Caspase-1 was greater than 500000 nM; at Caspase-3, 3.6 nM; on Caspase-6 it was greater than 500000 nM; on Caspase-7, 99 nM.
In the case of `COC[C@@H]1CCCN1S(=O)(=O)c1ccc2c(c1)C(=O)C(=O)N2CC(F)(F)CBr`, the IC50 at Caspase-3 came out at 1880 nM; on Caspase-7, 1660 nM.
With `COC[C@@H]1CCCN1S(=O)(=O)c1ccc2c(c1)C(=O)C(=O)N2Cc1ccc(C(F)CO)cc1` (stereo partly drawn), the IC50 at Caspase-1 is greater than 500000 nM; on Caspase-3, 80 nM; at Caspase-6 it was greater than 500000 nM; on Caspase-7, 7.6 nM.
With `CN1C(=O)C(=O)c2cc(S(=O)(=O)N3CCC[C@H]3COc3ccccc3)ccc21`, the IC50 on Caspase-1 was greater than 500000 nM; at Caspase-3 it was 2.4 nM; on Caspase-6, greater than 500000 nM; at Caspase-7 it was 304 nM.
Consider `C=CCCCCCCCCCN1C(=O)C(=O)c2cc(S(=O)(=O)N3CCC[C@H]3COC)ccc21`, for which the IC50 is greater than 500000 nM at Caspase-1, 74 nM on Caspase-3, greater than 500000 nM on Caspase-6 and 111 nM on Caspase-7.
As for `COC[C@@H]1CCCN1S(=O)(=O)c1ccc2c(c1)C(=O)C(=O)N2Cc1ccc(C(F)CBr)cc1` (stereo partly drawn), the IC50 on Caspase-1 was greater than 500000 nM; on Caspase-3, 43 nM; on Caspase-6, greater than 500000 nM; at Caspase-7 it was 16 nM.
`COC[C@@H]1CCCN1S(=O)(=O)c1ccc2c(c1)C(=O)C(=O)N2C[C@H](O)CO`: the IC50 on Caspase-1 is greater than 500000 nM; at Caspase-3, 11 nM; at Caspase-6, greater than 500000 nM; at Caspase-7 it was 43 nM.
Consider `COC[C@@H]1CCCN1S(=O)(=O)c1ccc2c(c1)C(=O)C(=O)N2Cc1ccc(OCC(O)CF)cc1` (stereo partly drawn), for which the IC50 at Caspase-1 was greater than 500000 nM; on Caspase-3 it was 145 nM; at Caspase-6, greater than 500000 nM; at Caspase-7, 5 nM.
Take `COC[C@@H]1CCCN1S(=O)(=O)c1ccc2c(c1)C(=O)C(=O)N2`: the IC50 at Caspase-1 and on Caspase-6 was greater than 500000 nM each time.
